Type in all cases: functional
In test [1] the test system is Aspergillus fumigatus. The test can be described thus: Antifungal activity against Aspergillus fumigatus at a concentration of 2 mg/mL in MeOH; Zone: very hazy. Summed up: (§1)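 Standard agar-well diffusion on Sabouraud agar bioassay plates, seeded with C. albicans strain IV or A. fumigatus strain AF-1. Read-out is the inhibition zone produced around the well. Zone appearance is scored as hazy, very hazy, hazy diffused or very hazy diffused, and judged against the zone of the parent mulundocandin.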

Test [2] deals with Aspergillus fumigatus. The test can be described thus: Antifungal activity against Aspergillus fumigatus at a concentration of 5 mg/mL in MeOH; Zone: hazy diffused. Put shortly:
as §1

Test [3] relates to Candida albicans. Briefly: Antifungal activity against Candida albicans at a concentration of 1 mg/mL in MeOH. Put shortly: as §1
Test [4] has as its system Candida albicans. Briefly: Antifungal activity against Candida albicans at a concentration of 5 mg/mL in MeOH. Summed up:
as §1

Test [5] relates to Aspergillus fumigatus. Briefly: Antifungal activity against Aspergillus fumigatus at a concentration of 2 mg/mL in MeOH; Zone: hazy diffused. Summed up:
as §1

In test [6] the test system is Candida albicans. Briefly: Antifungal activity against Candida albicans at an intraperitoneal dose of 20 mg/kg twice a day for 6 days in mice. Summed up: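 Swiss mice were infected with C. albicans and treated intraperitoneally at 20 mg/kg ×6, b.i.d. Kidneys were homogenized and the approximate CFU per gm kidney was counted. Comparator groups were the parent compound, fluconazole and untreated infected controls.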

For test [7], the system named is Aspergillus fumigatus. Briefly: Antifungal activity against Aspergillus fumigatus at a concentration of 2 mg/mL in MeOH; Zone: very hazy diffused. Summed up:
as §1

In test [8] the test system is Candida albicans. The test can be described thus: Antifungal activity against Candida albicans at an intraperitoneal dose of 20 mg/kg twice a day for 6 days in mice in experiment 1. Summed up: (§2)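 Swiss mice infected with C. albicans; compounds given intraperitoneally at 20 mg/kg, ×6, b.i.d. Kidneys homogenized and colony-forming units counted per gram of kidney (approximate). Untreated infected control group included; fluconazole at the same dose used as standard.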

Test [9] deals with Aspergillus fumigatus. The test can be described thus: Antifungal activity against Aspergillus fumigatus at a concentration of 1.1 mg/mL in MeOH; Zone: hazy diffused. Put shortly: as §1
Test [10] relates to Candida albicans. Briefly: Antifungal activity against Candida albicans at a concentration of 0.1 mg/mL in MeOH. Summed up:
as §1

Test [11] has as its system Candida albicans. Briefly: Antifungal activity against Candida albicans at an intraperitoneal dose of 20 mg/kg twice a day for 6 days in mice in experiment 2. Put shortly:
as §2

Test [12] deals with Candida albicans. The test can be described thus: Antifungal activity against Candida albicans at a concentration of 1.1 mg/mL in MeOH. Summed up:
as §1

In test [13] the test system is Aspergillus fumigatus. The test can be described thus: Antifungal activity against Aspergillus fumigatus at a concentration of 1 mg/mL in MeOH; Zone: hazy. Put shortly:
as §1

Test [14] relates to Candida albicans. Briefly: Antifungal activity against Candida albicans at a concentration of 1 mg/mL in MeOH; Zone: hazy. Summed up:
as §1

The subject of test [15] is Aspergillus fumigatus. The test can be described thus: Antifungal activity against Aspergillus fumigatus at a concentration of 5 mg/mL in MeOH; Zone: hazy. Put shortly:
as §1

In test [16] the test system is Aspergillus fumigatus. Briefly: Antifungal activity against Aspergillus fumigatus at a concentration of 2 mg/mL in MeOH; Zone: hazy. Put shortly:
as §1

For test [17], the system named is Aspergillus fumigatus. Briefly: Antifungal activity against Aspergillus fumigatus at a concentration of 5 mg/mL in MeOH; Zone: very hazy diffused. Summed up: as §1
The test system of test [18] is Aspergillus fumigatus. The test can be described thus: Antifungal activity against Aspergillus fumigatus at a concentration of 2 mg/mL in MeOH; Zone: diffused. Put shortly: as §1
The subject of test [19] is Candida albicans. Briefly: Antifungal activity against Candida albicans at a concentration of 2 mg/mL in MeOH; Zone: hazy. Summed up:
as §1

As for `CCC(C)CCCCCCCCCCC(=O)N[C@@H]1C[C@@H](O)C(S(=O)(=O)CC(=O)OC)NC(=O)[C@@H]2[C@@H](O)[C@@H](C)CN2C(=O)C(CO)NC(=O)C([C@@H](O)[C@H](O)c2ccc(O)cc2)NC(=O)[C@@H]2C[C@@H](O)CN2C(=O)C(C(C)O)NC1=O` (some centres undefined), the Zone size in the test on Aspergillus fumigatus [1] came to 24 mm; in the test on Aspergillus fumigatus [2], 29 mm; in the test with Candida albicans [3] it was 20 mm; in the test on Candida albicans [4], 26 mm.
In the case of `CCC(C)CCCCCCCCCCC(=O)N[C@@H]1C[C@@H](O)C(O)NC(=O)[C@@H]2[C@@H](O)[C@@H](C)CN2C(=O)[C@H](CO)NC(=O)[C@H]([C@@H](O)Cc2ccc(O)cc2)NC(=O)[C@@H]2C[C@@H](O)CN2C(=O)[C@H]([C@@H](C)O)NC1=O` (some centres undefined), the Zone size in the test with Aspergillus fumigatus [5] and in the test on Candida albicans [3] was 30 mm in each case. Further, in the test on Candida albicans [6], the “Approximate colony formation unit” value is listed as 180000000 (g kidney)-1.
`CCC(C)CCCCCCCCCCC(=O)N[C@@H]1C[C@@H](O)CNC(=O)[C@@H]2[C@@H](O)[C@@H](C)CN2C(=O)[C@H](CO)NC(=O)[C@H]([C@@H](O)C(O)c2ccc(O)cc2)NC(=O)[C@@H]2C[C@@H](O)CN2C(=O)[C@H]([C@@H](C)O)NC1=O` (some centres undefined): the Zone size is 23 mm in the test on Aspergillus fumigatus [5], 25 mm in the test on Aspergillus fumigatus [2], 25 mm in the test on Candida albicans [3] and 29 mm with Candida albicans [4].
In the case of `CCC(C)CCCCCCCCCCC(=O)N[C@@H]1C[C@@H](O)[C@H](O)NC(=O)[C@@H]2[C@@H](O)[C@@H](C)CN2C(=O)[C@H](CO)NC(=O)[C@H]([C@@H](O)[C@H](O)c2ccc(O)cc2)NC(=O)[C@@H]2C[C@@H](O)CN2C(=O)[C@H]([C@@H](C)O)NC1=O` (some centres undefined), the Zone size in the test with Aspergillus fumigatus [7] turned out to be 35 mm; with Aspergillus fumigatus [9], 29 mm; in the test on Candida albicans [10], 24 mm; in the test with Candida albicans [12], 29 mm. Besides, the “Approximate colony formation unit” value in the test with Candida albicans [8] is 150000000 (g kidney)-1; in the test with Candida albicans [11], 12500000 (g kidney)-1.
As for `CCC(C)CCCCCCCCCCC(=O)N[C@@H]1C[C@@H](O)CNC(=O)[C@@H]2[C@@H](O)[C@@H](C)CN2C(=O)[C@H](CO)NC(=O)[C@H]([C@@H](O)Cc2ccc(O)cc2)NC(=O)[C@@H]2C[C@@H](O)CN2C(=O)[C@H]([C@@H](C)O)NC1=O` (some centres undefined), the Zone size is 30 mm with Aspergillus fumigatus [5]; 35 mm in the test with Aspergillus fumigatus [2]; 25 mm with Aspergillus fumigatus [13]; 24 mm in the test with Candida albicans [14]; 38 mm with Candida albicans [4]. Besides, the “Approximate colony formation unit” value with Candida albicans [6] is listed as 7700000 (g kidney)-1.
Take `CCC(C)CCCCCCCCCCC(=O)N[C@@H]1C[C@H](O)C(C#N)NC(=O)[C@@H]2[C@@H](O)[C@@H](C)CN2C(=O)[C@H](CO)NC(=O)[C@H]([C@@H](O)[C@H](O)c2ccc(O)cc2)NC(=O)[C@@H]2C[C@@H](O)CN2C(=O)[C@H]([C@@H](C)O)NC1=O` (some centres undefined): the Zone size was found to be 20 mm in the test with Aspergillus fumigatus [5], 27 mm in the test on Aspergillus fumigatus [2], 19 mm in the test on Candida albicans [3] and 25 mm in the test with Candida albicans [4].
For the compound `CCC(C)CCCCCCCCCCC(=O)N[C@@H]1C[C@@H](O)[C@H](OCc2ccccc2)NC(=O)[C@@H]2[C@@H](O)[C@@H](C)CN2C(=O)C(CO)NC(=O)C([C@@H](O)Cc2ccc(O)cc2)NC(=O)[C@@H]2C[C@@H](O)CN2C(=O)C(C(C)O)NC1=O` (some centres undefined), the Zone size in the test with Aspergillus fumigatus [5] is 15 mm; with Aspergillus fumigatus [2] it was 18 mm; with Candida albicans [4] it was 17 mm.
On to `CCC(C)CCCCCCCCCCC(=O)N[C@@H]1C[C@@H](O)C(OCc2ccccc2)NC(=O)[C@@H]2[C@@H](O)[C@@H](C)CN2C(=O)C(CO)NC(=O)C([C@@H](O)[C@H](O)c2ccc(O)cc2)NC(=O)[C@@H]2C[C@@H](O)CN2C(=O)C(C(C)O)NC1=O` (some centres undefined), for which the Zone size with Aspergillus fumigatus [15] came to 26 mm; in the test with Aspergillus fumigatus [16], 24 mm; in the test with Candida albicans [4], 16 mm.
`CCC(C)CCCCCCCCCCC(=O)N[C@@H]1C[C@@H](O)C(c2ccc(OC)c(OC)c2)NC(=O)[C@@H]2[C@@H](O)[C@@H](C)CN2C(=O)C(CO)NC(=O)C([C@@H](O)[C@H](O)c2ccc(O)cc2)NC(=O)[C@@H]2C[C@@H](O)CN2C(=O)C(C(C)O)NC1=O` (some centres undefined): the Zone size is 30 mm in the test with Aspergillus fumigatus [5], 32 mm with Aspergillus fumigatus [2], 24 mm in the test on Candida albicans [3] and 29 mm with Candida albicans [4].
Consider `CCC(C)CCCCCCCCCCC(=O)N[C@@H]1C[C@@H](O)C(OC)NC(=O)[C@@H]2[C@@H](O)[C@@H](C)CN2C(=O)C(CO)NC(=O)C([C@@H](O)[C@H](O)c2ccc(O)cc2)NC(=O)[C@@H]2C[C@@H](O)CN2C(=O)C(C(C)O)NC1=O` (some centres undefined), for which the Zone size with Aspergillus fumigatus [17] amounted to 35 mm; in the test on Aspergillus fumigatus [18] it was 37 mm; in the test with Aspergillus fumigatus [16], 24 mm; in the test with Candida albicans [3], 25 mm; with Candida albicans [19], 26 mm; in the test on Candida albicans [4] it was 27 mm.
Turning to `CCC(C)CCCCCCCCCCC(=O)N[C@@H]1C[C@@H](O)C(CN)NC(=O)[C@@H]2[C@@H](O)[C@@H](C)CN2C(=O)C(CO)NC(=O)C([C@@H](O)[C@H](O)c2ccc(O)cc2)NC(=O)[C@@H]2C[C@@H](O)CN2C(=O)C(C(C)O)NC1=O` (some centres undefined), the Zone size in the test with Aspergillus fumigatus [5] was found to be 23 mm; with Aspergillus fumigatus [2], 25 mm; in the test on Candida albicans [3], 22 mm; in the test on Candida albicans [4], 25 mm.
In the case of `OC(Cn1cncn1)(Cn1cncn1)c1ccc(F)cc1F` [FLUCONAZOLE], the “Approximate colony formation unit” value was 380000 (g kidney)-1 in the test with Candida albicans [8] and 10000 (g kidney)-1 in the test on Candida albicans [11].

Source of the values: ChEMBL document CHEMBL1147582, “Approaches towards the stabilization of hemiaminal function at ornithine unit of mulundocandin” (2004).
